What is called MIC is the smallest concentration in the dilution series that meets the test's criterion for growth inhibition. Low readings indicate greater potency, high ones weaker potency. As usually defined, the LD50 is the dose at which mortality reaches 50%. Higher therefore signals lower toxicity.

The source of these data is paper PMC7124310 (Peptides, 2003).

In one data set the test system is mammalian cells. The following applies: cited from earlier work.
The next data set deals with Vero76 cells. Description: Peptide cytotoxicity, neutral red uptake assay. It counts as cell-based. The following applies: for Cell survival: 30 min at 37°C, neutral red uptake after 48 h, uninfected cells. The essentials:
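Confluent uninfected Vero76 monolayers (MEM, 10% FCS, penicillin/streptomycin) were exposed to test peptide (0.5–50 μM range, in MEM) for 30 min at 37 °C, 5% CO2. Cells were washed and kept 48 h in growth medium, then given 50 μg/ml neutral red for 3 h. They were fixed in formaldehyde/CaCl2, the dye was extracted with acidified ethanol, and A550 was read. Triplicates, two experiments.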

For another data set, the system named is E. coli O18:K1:H7 Bort. In words: MIC, microdilution susceptibility test. The format is cell-based, Escherichia coli. The settings on record: strain used in peritonitis model; Mueller–Hinton broth. The essentials: (§1)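 Strains were stored at −80 °C and subcultured in LB broth before use. MIC was determined by broth microdilution following NCCLS guidelines in Mueller–Hinton broth with logarithmic-phase bacteria. Values are the mean of at least four independent experiments.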
(In general: In broth dilution the organism is exposed to a series of concentrations in liquid medium.)

The subject of the next data set is S. aureus MRSA. In words: MIC, microdilution susceptibility test. The settings on record: strain used in peritonitis model; Mueller–Hinton broth. The format is cell-based, Staphylococcus aureus. In short, it runs like this:
as §1

Another data set deals with P. aeruginosa ATCC 27853. Description: MIC, microdilution susceptibility test. The settings on record: strain used in peritonitis model; Mueller–Hinton broth. It counts as cell-based, Pseudomonas aeruginosa. In short, it runs like this: as §1
The test system of the next data set is Gram-positive strains. Description: MIC, microdilution susceptibility test, Gram-positive isolates. It counts as cell-based. The settings on record: Gram-positive strains (Fig. 1 and Table 2). The essentials: as §1
Data set [1] concerns Gram-negative and -positive clinical isolates. In words: MIC, microdilution susceptibility test, whole panel of clinical isolates. It counts as cell-based. The settings on record: 53 bacterial isolates incl. antibiotic-resistant strains. The essentials: as §1
For data set [2], the system named is human herpes simplex virus type 1 (HSV-1). In words: Virus yield inhibition assay. It counts as cell-based, HSV-1 in Vero76 cells. The settings on record: mean of two independent experiments in triplicate. The essentials: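 Confluent Vero76 monolayers were infected with 10^4 […] HSV-1 together with test peptide in MEM for 30 min at 37 °C, washed with PBS, and incubated 24 h. They were freeze-thawed three times. Ten-fold supernatant dilutions were adsorbed 1 h onto fresh monolayers under a 0.8% carboxymethylcellulose/2% FCS overlay for 3 days. Plaques were stained with crystal violet and counted as % inhibition versus untreated controls. Triplicates, repeated.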

The test system of data set [3] is A. baumannii and P. aeruginosa. Description: MIC, microdilution susceptibility test. The settings on record: clinical isolates (Fig. 2). It counts as cell-based, Acinetobacter baumanni, Pseudomonas aeruginosa. In short, it runs like this: as §1
Another data set deals with Gram-negative species. Description: MIC, microdilution susceptibility test, Gram-negative isolates. The format is cell-based. The settings on record: Gram-negative species (Fig. 2 and Table 2). In short, it runs like this:
as §1

The next data set is described as follows: In vivo toxicity, i.v. The following applies: single dose, Litchfield and Wilcoxon. More on the design: species or system male Balb/c mice. In short, it runs like this: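 Male Balb/c mice (about 20 g, 4 weeks old) received a single i.v. injection of increasing doses of test peptide in sterile PBS, with vehicle-only controls. Behaviour and survival were monitored for 7 days. LD50 was calculated by the Litchfield–Wilcoxon method.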

The conditions of data set [4]: 12 mg/kg peptide i.v.; cited from earlier work.

No end group written: not given here.

In the case of GGLRSLGRKILRAWKKYG-NH2 [BMAP-28(1–18)], in the data set with mammalian cells, the “cytotoxic and haemolytic activities” value is “virtually devoid”. Moreover, in the data set with Vero76 cells (5 μM peptide), the “toxicity to Vero cells” value is recorded as “not toxic”. For the same substance, the MIC in the data set with E. coli O18:K1:H7 Bort was 2 µM; in the data set with S. aureus MRSA, 4 to 8 µM; in the data set with P. aeruginosa ATCC 27853 it was 2 µM.
Turning to “GGLRSLGRKILRAWKKYGPIIVPIIRI-NH2 [BMAP-28]”, the “concentration range toxic to mammalian cells” value in the data set with mammalian cells is listed as “above 10 μM”. Also, the Cell survival with Vero76 cells (0.5 μM peptide) amounted to 100%; with Vero76 cells (5 μM peptide), 83%; with Vero76 cells (50 μM peptide), 5%. Also, in the data set with Vero76 cells (5 μM peptide), the “cells taking up the neutral red dye (cytotoxicity)” value came out at 17%. The MIC with E. coli O18:K1:H7 Bort, in the data set on S. aureus MRSA and with P. aeruginosa ATCC 27853 was 2 µM throughout. This substance also yielded an MIC values with Gram-positive strains of 1 to 8 µM. Further, the “MIC values in most cases” value in data set [1] lay in the range of 1 to 8 µM. Besides, the Virus yield inhibition in [2] (0.5 μM peptide) came to 10%; in data set [2] (5 μM peptide) it was 72%.
Consider “GGLRSLGRKILRAWKKYGPQATPATRQ-NH2 [mBMAP-28]”, for which the MIC is 2 µM against E. coli O18:K1:H7 Bort, greater than 32 µM against S. aureus MRSA and 2 µM against P. aeruginosa ATCC 27853. In data set [3], this substance registered an MICs of 0.25 to 1 µM. The same substance displayed an MIC values with Gram-positive strains greater than 32 µM.
Take GRFKRFRKKFKKLFKKLS-NH2 [BMAP-27(1–18)]: the “cytotoxic and haemolytic activities” value in the data set with mammalian cells was “virtually devoid”. Moreover, the figures for the MIC in the data set with E. coli O18:K1:H7 Bort, against S. aureus MRSA and with P. aeruginosa ATCC 27853 were 8 µM, 4 to 8 µM and 2 µM, respectively.
In the case of “GRFKRFRKKFKKLFKKLSPVIPLLHL-NH2 [BMAP-27]”, the “concentration range toxic to mammalian cells” value in the data set on mammalian cells is reported as “above 10 μM”. In the data set on Vero76 cells (lowest peptide concentration tested (range 0.5–50 μM)), the “cytotoxicity to Vero cells” value is “cytotoxic even at the lowest peptide concentration tested”. Also, the MIC in the data set with E. coli O18:K1:H7 Bort came to 0.5 µM; against S. aureus MRSA it was 4 µM; against P. aeruginosa ATCC 27853, 1 µM. This substance also yielded an MIC values against Gram-negative species of 1 to 2 µM. The substance further had an LD50 in “In vivo toxicity, i.v.” of 10 mg/kg. The “MIC values in most cases” value in data set [1] fell in the range of 1 to 8 µM.
As to ILRAWKKYGPIIVPIIRI-NH2 [BMAP-28(10–27)], the MIC in the data set with E. coli O18:K1:H7 Bort is 2 µM; against S. aureus MRSA, 8 µM; against P. aeruginosa ATCC 27853 it was 8 µM.
On to “indolicidin: a bovine cathelicidin peptide (ILPWKWPWWPWRR; ends and bridges not checked; UniProt P33046 131-143, looked up)”, for which, in data set [4], the “toxicity to mice when injected i.v.” value is reported as “all treated animals died”.
